Reference: article PMC3716464 (Angewandte Chemie (International ed. in English), 2009)

Test system: b(h)CAII
Test: dot blot detection of b
Type: binding, bovine; human
Conditions: biligand in 0.1% serum, compared with triligand in 10% porcine serum
Method in brief: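 Dot blot with the test peptide as capture agent for b(h)CAII in 10% porcine serum, varying protein amount to find the detection limit. For comparison, the biligand anchor served as capture agent in 0.1% serum.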

For `C#CC[C@@H](N)C(=O)N[C@H](CCCCN)C(=O)N[C@H](Cc1c[nH]c2ccccc12)C(=O)N[C@H](CC(C)C)C(=O)N[C@H](Cc1c[nH]c2ccccc12)C(=O)NCC(=O)N[C@H](CC(C)C)C(=O)N[C@@H](CCCCn1cc(C[C@@H](NC(=O)[C@@H](CCCCN)NC(=O)[C@@H](Cc2ccccc2)NC(=O)[C@@H](Cc2c[nH]c3ccccc23)NC(=O)[C@@H](CC(C)C)NC(=O)[C@@H](CCCCN)NC(=O)[C@H](N)CC(C)C)C(N)=O)nn1)C(N)=O` [(D-Pra)-kwlwGl-Tz1-kfwlkl], the “reduction in sensitivity (biligand anchor as capture agent versus triligand)” value was “more than 10 fold”.
